Screens as filed in PubChem.
The sample as a whole holds a higher share of hits than the screen did.
ABCB1 block: human ABCB1 inhibition, ABCG2 as counter-screen; P08183; CCRF-Adr cells, JC-1 efflux, flow cytometry; inhibition, % at 6.6 µM; actives 0.067% (n = 190,000); in the data active means inhibition above about 40%;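 further: 0% = vehicle and 100% = reference inhibitor; higher value means more JC-1 retained so stronger ABCB1 efflux block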
PKD1 inh: blocks activity of human protein kinase D1 | Q15139 | PKD1 kinase fluorescence polarization assay | inhibition, % (test concentration not listed) | actives 0.056% (n = 200,000)
Avidin fluor: compound fluoresces at 488/530 nm on avidin beads; compound fluorescence 488/530 nm, flow cytometry; active compounds read high; fluorescence (KMESF) at 10 µM; actives 0.38% (n = 220,000); AID 1775; in the data active means fluorescence above about 47
L major viab: reduces viability of Leishmania major promastigotes; resazurin fluorescence viability; inhibition, % at 10 µM; actives 9% (n = 200,000); AID 1063;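 further: promastigotes grown with compound for 44 hours at 28 °C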
ABCG2 inh: blocks JC-1 efflux by human ABCG2 transporter; Q9UNQ0; IgMXP3 cells, flow cytometry; inhibition, % at 6.6 µM; actives 0.1% (n = 190,000); AID 1325;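 active means inhibition above 80%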;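 further: 0% = DMSO and 100% = nicardipine control wells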
Target sequence (Q9UNQ0 whole entry, looked up): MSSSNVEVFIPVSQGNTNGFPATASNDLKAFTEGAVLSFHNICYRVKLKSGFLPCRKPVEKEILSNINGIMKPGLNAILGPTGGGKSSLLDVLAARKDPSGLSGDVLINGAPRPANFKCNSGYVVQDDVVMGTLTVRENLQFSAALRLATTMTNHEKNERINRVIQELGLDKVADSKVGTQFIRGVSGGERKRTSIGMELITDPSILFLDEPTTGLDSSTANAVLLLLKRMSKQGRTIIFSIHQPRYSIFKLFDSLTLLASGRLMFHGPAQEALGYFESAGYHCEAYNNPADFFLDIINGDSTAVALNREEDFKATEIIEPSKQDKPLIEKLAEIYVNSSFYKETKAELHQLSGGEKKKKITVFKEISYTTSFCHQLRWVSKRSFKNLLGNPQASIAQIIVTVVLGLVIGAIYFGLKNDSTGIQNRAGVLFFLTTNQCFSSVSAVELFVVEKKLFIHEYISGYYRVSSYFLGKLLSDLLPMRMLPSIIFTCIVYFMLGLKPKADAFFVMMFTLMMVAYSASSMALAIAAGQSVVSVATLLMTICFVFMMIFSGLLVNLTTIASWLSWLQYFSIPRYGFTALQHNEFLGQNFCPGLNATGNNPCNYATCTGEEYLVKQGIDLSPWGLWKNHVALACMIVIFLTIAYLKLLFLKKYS
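test system = two drug-resistant human cell lines, ABCG2 and ABCB1 | amount = 3 million cells/mL final, two lines in 1:1 ratio | reagent = JC-1 transporter substrate | doses = one concentration, 6.6 µM final | incubation = 10 min at 25 °C | signal = flow cytometric JC-1 green MFI at 530 nm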
GSH fluor: GSH bead compound fluorescence profile; GSH beads flow cytometry, compound fluorescence 488/530 nm; active compounds read high; fluorescence (KMESF) at 10 µM; actives 0.25% (n = 190,000); in the data active means fluorescence above about 89;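 further: glutathione beads carrying GST-tagged Bcl family fusion proteins plus one bare bead set; values are compound well signal with DMSO vehicle wells as background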
* = called active by the depositor; nt = no result given. Unless noted, no stated cut-off is given here; in the data, active means inhibition above about 50%; inactive means the rest.

SMILES | ABCB1 block | PKD1 inh | Avidin fluor | L major viab | ABCG2 inh | GSH fluor
CCCS(=O)(=O)NCCc1cc2cc(C)c(C)cc2[nH]c1=O | -1 | -4 | 27 | 4 | 2 | 19
O=C(c1ccc(S(=O)(=O)N2CCCCCC2)cc1)N(c1ccccn1)C1CCCCC1 | 0 | -1 | 9 | 56* | -1 | 25
CC(=O)NC1C(=O)N=C(SCC(=O)Nc2ccc(C(F)(F)F)cc2Cl)NC1=O (stereo not given) | 0 | 2 | 26 | -5 | 1 | 8
C=CCc1ccccc1OCC(O)CN1CCN(c2ccccc2F)CC1 (stereo not given) | 3 | -15 | 13 | 69* | 15 | 33
COc1ccc(-c2[nH]c(-c3ccc4c(c3)OCO4)nc2-c2ccccc2)cc1 | 0 | 0 | 23 | 65* | 1 | 8
COCCCNC(=S)Nc1ccc(CC(=O)O)cc1 | 1 | -7 | 3 | 7 | 0 | 7
Cn1c(-c2ccccc2)cnc1SCC(=O)N1CCCc2ccccc21 | 1 | 1 | 16 | 77* | 4 | 7
Cc1cccc(N2C(=O)CC(Sc3nc(-c4ccccc4)c4cc(Cl)ccc4n3)C2=O)c1 (stereo not given) | 5 | -3 | 22 | 45 | 20 | 24
C=CCNC(=O)c1onc(CSc2cccc(OC)c2)c1C(=O)NCC=C | nt | nt | 9 | nt | nt | nt
Cc1nn(C)cc1CN1CCC(CO)(CCOc2ccccc2)CC1 | 1 | 6 | 3 | 74* | 3 | 11
O=c1c2cc3c(=O)n(-c4ccccc4O)c(=O)c3cc2c(=O)n1-c1ccccc1O | 0 | 3 | 10 | -2 | 1 | 23
O=C(Cc1cccc2ccccc12)NCC1CCCO1 (stereo not given) | 0 | 4 | 15 | -4 | 3 | 29
CCN(CC)C(=O)NC1CC(=O)N(c2ccc(OC)cc2)C1 (stereo not given) | 0 | 2 | 16 | -7 | -2 | 17
CN1CCN(CC(=O)Nc2ccc(OCc3ccccc3)cc2)CC1 | 0 | 3 | 15 | 5 | 2 | 12
CCn1cnc2sc(C(=O)Oc3cccc(C)c3)c(C)c2c1=O | 3 | 5 | 10 | 41 | 21 | 26
COc1ccccc1NC(=O)CNc1ccc(F)c(Cl)c1 | 0 | -1 | 22 | -2 | 16 | 12
Fc1ccc(COc2ccc(Br)cc2CNCC2CCCO2)cc1 (stereo not given) | 1 | -4 | 9 | 82* | 2 | 17
O=C1c2ccccc2NC(c2ccc(-c3cccc([N+](=O)[O-])c3)o2)N1O (stereo not given) | -1 | -20 | 5 | 82* | -4 | 7
Clc1nc(Cl)nc(-c2cn(-c3ccccc3)c3ccccc23)n1 | nt | nt | 3 | nt | nt | nt
CCn1c(SCC(=O)N2CCCCC2C)nnc1-c1ccc(S(=O)(=O)N2CCN(C)CC2)cc1 (stereo not given) | 0 | 0 | 7 | -4 | 0 | 264*
CCN(c1ccccc1)S(=O)(=O)c1ccc(OC)c(NC(=O)c2cccs2)c1 | 2 | 8 | 10 | 96* | 23 | 71
COc1ccc(OCCOCCOc2ccc(C)cc2[N+](=O)[O-])cc1 | 0 | 4 | 6 | 2 | 1 | 9
O=C(CCN1CCOCC1)N/N=C/c1cc(Br)cc(Br)c1O | 0 | -4 | 4 | 0 | -1 | 10
NNC(=O)c1cccc(S(=O)(=O)Nc2cccc(C(F)(F)F)c2)c1 | nt | nt | 7 | nt | nt | nt
COc1ccc(NC(=O)CSc2nnnn2C)c([N+](=O)[O-])c1 | 1 | 2 | 12 | -5 | 3 | 14
SMILES | ABCB1 block | PKD1 inh | Avidin fluor | L major viab | ABCG2 inh | GSH fluor
Cc1ccc2[nH]cc(C(=O)CCl)c2c1 | 0 | 8 | 7 | 81* | -1 | 10
Cc1nnc(NC2=NCCC2)o1 | 1 | 5 | 95* | 11 | 23 | 20
CCOC(=O)Cc1nn[nH]n1 | 0 | -5 | 24 | -2 | 1 | 10
COc1ccc(CCN=C(N)Nc2nc(C)cc(C)n2)cc1 | 0 | -3 | 9 | 95* | 3 | 20
COC(=O)c1ccc(-c2ncc[nH]2)cc1 | 0 | -4 | 8 | -9 | 1 | 21
Cc1cc(F)ccc1N1CCC(N2CCN(CCC(C)C)C(CCO)C2)CC1 (stereo not given) | 1 | -6 | 9 | 95* | 6 | 53
Fc1ccc(OCCCCCCN2CCCC2)cc1 | 1 | -3 | 11 | 95* | -2 | 31
CCn1cc(S(=O)(=O)CC(=O)Nc2ccc3c(c2)OCO3)c2ccccc21 | nt | nt | 8 | nt | nt | nt
CC1CCN(C(C)C(=O)Nc2ccccc2-c2ccccc2)CC1 (stereo not given) | 0 | -1 | 37 | 51* | 1 | 13
COc1ccccc1-n1c(C)nc2cc(C(=O)NCCN3CCOCC3)ccc21 | 1 | 10 | 8 | 6 | 0 | 18
CN1CCC(N2CCN(c3cccc(C(F)(F)F)c3)CC2)CC1 | 0 | -2 | 8 | 100* | 2 | 23
Cc1ccnc(NC(=O)C2CCN(S(=O)(=O)c3cccc4nonc34)CC2)c1 | 1 | -11 | 30 | 99* | 4 | 14
Cc1oc2c(c1C(=O)N1CCC(C)CC1)C(=O)c1ccccc1C2=O | 3 | -7 | 4 | 100* | 10 | 16
CCCS(=O)(=O)N1CCN(c2ccccn2)CC1 | 1 | -9 | 10 | -3 | 2 | 7
COCCCNCCCOc1ccc(C)cc1Br | 0 | -12 | 10 | 99* | -1 | 7
COc1ccc(CC(=O)Nc2nc3ccccc3s2)cc1S(=O)(=O)N1CCOCC1 | 0 | 0 | 5 | 3 | -1 | 31
COc1ccccc1NC(=S)NC1CCC(CC2CCC(NC(=S)Nc3ccccc3OC)CC2)CC1 (stereo not given) | -1 | -11 | 5 | 15 | -6 | 11
Cc1noc(C)c1COc1cccc(C(=O)N2CCc3ccccc32)c1 | 0 | -2 | 10 | 19 | 2 | 10
O=C(O)c1ccccc1C(=O)Nc1ccc(Br)c(C(F)(F)F)c1 | nt | nt | 6 | nt | nt | nt
c1ccc(CC2CCN(C3=Nc4cccc5cccc3c45)CC2)cc1 | 4 | -6 | 19 | 100* | 21 | 26
CC(C)Cn1c(N)c(C(=O)NCC2CCCO2)c2nc3ccccc3nc21 (stereo not given) | 0 | -5 | 31 | 59* | 1 | 22
COc1ccc(C(=O)/C=C/c2ccc(OC)c(Cn3nnc4ccccc43)c2)cc1 | 4 | 3 | 16 | 85* | 20 | 16
